Experimental data published in publication PMC6045484 (ACS Omega, 2018).
≈ marks a conversion by molar mass, not a printed value.

Legend:
[1] = tested on: SK-MEL, KB, BT-549, SK-OV-3, VERO and LLC-PK1 cells; assay: cytotoxicity, neutral red uptake assay; assay type: cell-based, mammalian; details: highest test concentration 4760 ng/mL
Method in brief: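 Cells seeded at 25 000/well and allowed 24 h to reach confluence. Test compound was then added and incubated 48 h. Viable cells were counted by a modified neutral red uptake method. The panel was four human cancer lines and two noncancerous mammalian kidney lines. Doxorubicin served as positive control and DMSO as negative control.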

C. neoformans ATCC90113 = assay: in vitro antifungal activity; assay type: cell-based, Cryptococcus neoformans
Method in brief: (§1)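 Modified NCCLS broth method in Sabouraud dextrose. Inoculum set by OD630 to 1.5 × 10^3 CFU/mL. Test compound serially diluted in 20% DMSO/saline, duplicate wells, up to 20 μg/mL. Incubated 70–74 h at 35 °C; 530 nm read before and after. IC50 is 50% growth inhibition; MIC is no detectable growth. MFC from clear wells subcultured on agar. Amphotericin B control.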

C. glabrata ATCC90030 = assay: in vitro antifungal activity; assay type: cell-based, Candida glabrata
Method in brief: as §1

MRSA (ATCC33591) = assay: in vitro antibacterial activity; assay type: cell-based, methicillin-resistant Staphylococcus aureus; details: methicillin-resistant S. aureus; highest test concentration 20 μg/mL
Method in brief: (§2)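 Test compound serially diluted in 20% DMSO/saline and plated in duplicate, up to 20 μg/mL. Inoculum in cation-adjusted Mueller–Hinton broth, pH 7.3, set by OD630 to 5 × 10^5 CFU/mL. Incubated 16–20 h at 35 °C; 530 nm read before and after. IC50 is 50% growth inhibition; MIC is no detectable growth. MBC from clear wells subcultured on agar. Ciprofloxacin control.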

[2] = tested on: L. donovani promastigotes; assay: in vitro antileishmanial activity, alamarBlue assay; assay type: cell-based, Leishmania donovani; details: promastigotes, 48 h
P. falciparum (D6) = assay: in vitro antimalarial activity, plasmodial LDH; assay type: cell-based, Plasmodium falciparum; details: CQ-sensitive D6 strain, 72 h
[3] = tested on: M. intracellulare (ATCC23068); assay: in vitro antibacterial activity, modified alamarBlue procedure; assay type: cell-based, Mycobacterium intracellulare; details: highest test concentration 20 μg/mL
Method in brief: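 Modified alamarBlue microplate method. Test compound serially diluted in 20% DMSO/saline, duplicate wells, up to 20 μg/mL. Inoculum 2.0 × 10^6 CFU/mL in Middlebrook 7H9 with OADC, pH 7.3, containing 5% alamarBlue. Incubated 70–74 h at 37 °C, 10% CO2; fluorescence 544ex/590em read before and after. MIC: no blue-to-pink change. MBC by subculturing blue wells on agar. Ciprofloxacin control.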

C. albicans ATCC90028 = assay: in vitro antifungal activity; assay type: cell-based, Candida albicans
Method in brief: as §1

P. falciparum (W2) = assay: in vitro antimalarial activity, plasmodial LDH; assay type: cell-based, Plasmodium falciparum; details: CQ-resistant W2 strain, 72 h
Method in brief: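 P. falciparum-infected erythrocytes (2% parasitemia, 2% hematocrit) in RPMI 1640 with 10% human serum and 60 μg/mL amikacin. Exposed to test compound dilutions for 72 h at 37 °C under 90% N2/5% O2/5% CO2. LDH measured with Malstat reagent (30 min, room temperature), then NBT/PES for 1 h in the dark, stopped with 5% acetic acid, read at 650 nm. IC50 from dose-response curves.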

SA (ATCC29213) = assay: in vitro antibacterial activity; assay type: cell-based; details: Staphylococcus aureus; highest test concentration 20 μg/mL
Method in brief: as §2

C. krusei ATCC6258 = assay: in vitro antifungal activity; assay type: cell-based, Candida krusei
Method in brief: as §1

A. fumigatus ATCC 90906 = assay: in vitro antifungal activity; assay type: cell-based, Aspergillus fumigatus
Method in brief: as §1

| Structure (SMILES) | cytotoxicity CTX [1] | C. neoformans IC50 (C. neoformans ATCC90113) | C. neoformans MFC (C. neoformans ATCC90113) | C. neoformans MIC (C. neoformans ATCC90113) | C. glabrata IC50 (C. glabrata ATCC90030) | C. glabrata MFC (C. glabrata ATCC90030) | C. glabrata MIC (C. glabrata ATCC90030) | IC50 (concentration that affords 50% growth inhibition), MRSA (MRSA (ATCC33591)) | MBC (minimum bactericidal concentration), MRSA (MRSA (ATCC33591)) | MIC, MRSA (MRSA (ATCC33591)) | L. donovani IC50 [2] | L. donovani IC90 [2] | P. falciparum (D6) IC50 (P. falciparum (D6)) | IC50 (concentration that affords 50% growth inhibition), M. intracellulare [3] | MBC (minimum bactericidal concentration), M. intracellulare [3] | MIC, M. intracellulare [3] | C. albicans IC50 (C. albicans ATCC90028) | C. albicans MFC (C. albicans ATCC90028) | C. albicans MIC (C. albicans ATCC90028) | P. falciparum (W2) IC50 (P. falciparum (W2)) | further results |
| --- | --- | --- | --- | --- | --- | --- | --- | --- | --- | --- | --- | --- | --- | --- | --- | --- | --- | --- | --- | --- | --- |
| CCCCCCOc1c(OC)cc(NC(C)CCCNC(=O)C2CCCN2)c2nc(C(C)(C)C)ccc12 (stereo not drawn) [compound 103, N-(4-(2-tert-Butyl-5-(hexyloxy)-6-methoxyquinolin-8-lamino)pentyl)pyrrolidine-2-carboxamide] | NC (NC, not cytotoxic up to 4760 ng/mL (4.76 μg/mL)) | 1.49 µg/mL | 2.50 µg/mL | 2.50 µg/mL | 8.91 µg/mL | 10.00 µg/mL | 10.00 µg/mL | 2.64 µg/mL (≈ 5.15 µM) | 20.00 µg/mL (≈ 39 µM) | 5.00 µg/mL (≈ 9.75 µM) | 4.0 µg/mL | 6.8 µg/mL | 4 µg/mL | 5.94 µg/mL (≈ 11.6 µM) | 10.00 µg/mL (≈ 19.5 µM) | 10.00 µg/mL (≈ 19.5 µM) | 11.54 µg/mL | 20.00 µg/mL | 20.00 µg/mL | 2.7 µg/mL | IC50 (concentration that affords 50% growth inhibition), SA (SA (ATCC29213)): 2.89 µg/mL (≈ 5.64 µM); MBC (minimum bactericidal concentration), SA (SA (ATCC29213)): 10.00 µg/mL (≈ 19.5 µM); MIC, SA (SA (ATCC29213)): 5.00 µg/mL (≈ 9.75 µM); C. krusei IC50 (C. krusei ATCC6258): 8.76 µg/mL; C. krusei MFC (C. krusei ATCC6258): 10.00 µg/mL; C. krusei MIC (C. krusei ATCC6258): 10.00 µg/mL; A. fumigatus IC50 (A. fumigatus ATCC 90906): NA (NA, no activity at the highest test concentration of 20 μg/mL); A. fumigatus MFC (A. fumigatus ATCC 90906): NA (NA, no activity at the highest test concentration of 20 μg/mL); A. fumigatus MIC (A. fumigatus ATCC 90906): NA (NA, no activity at the highest test concentration of 20 μg/mL) |
| CCCCCCCOc1c(OC)cc(NC(C)CCCNC(=O)C2CCCN2)c2nc(C(C)(C)C)ccc12 (stereo not drawn) [compound 113, N-(4-(2-tert-Butyl-5-(heptyloxy)-6-methoxyquinolin-8-lamino)pentyl)pyrrolidine-2-carboxamide] | NC (NC, not cytotoxic up to 4760 ng/mL (4.76 μg/mL)) | 2.93 µg/mL | 5.00 µg/mL | 5.00 µg/mL | NA (NA, no activity at the highest test concentration of 20 μg/mL) | NA (NA, no activity at the highest test concentration of 20 μg/mL) | NA (NA, no activity at the highest test concentration of 20 μg/mL) | 3.16 µg/mL (≈ 6 µM) | 20.00 µg/mL (≈ 38 µM) | 5.00 µg/mL (≈ 9.49 µM) | 3.8 µg/mL | 7 µg/mL | 2.4 µg/mL | 16.67 µg/mL (≈ 31.6 µM) | 20.00 µg/mL (≈ 38 µM) | 20.00 µg/mL (≈ 38 µM) | NA (NA, no activity at the highest test concentration of 20 μg/mL) | NA (NA, no activity at the highest test concentration of 20 μg/mL) | NA (NA, no activity at the highest test concentration of 20 μg/mL) | 1.5 µg/mL | IC50 (concentration that affords 50% growth inhibition), SA (SA (ATCC29213)): 3.52 µg/mL (≈ 6.68 µM); MBC (minimum bactericidal concentration), SA (SA (ATCC29213)): 10.00 µg/mL (≈ 19 µM); MIC, SA (SA (ATCC29213)): 10.00 µg/mL (≈ 19 µM); C. krusei IC50 (C. krusei ATCC6258): NA (NA, no activity at the highest test concentration of 20 μg/mL); C. krusei MFC (C. krusei ATCC6258): NA (NA, no activity at the highest test concentration of 20 μg/mL); C. krusei MIC (C. krusei ATCC6258): NA (NA, no activity at the highest test concentration of 20 μg/mL); A. fumigatus IC50 (A. fumigatus ATCC 90906): NA (NA, no activity at the highest test concentration of 20 μg/mL); A. fumigatus MFC (A. fumigatus ATCC 90906): NA (NA, no activity at the highest test concentration of 20 μg/mL); A. fumigatus MIC (A. fumigatus ATCC 90906): NA (NA, no activity at the highest test concentration of 20 μg/mL) |
| CCCCCCCCOc1c(OC)cc(NC(C)CCCNC(=O)C(N)CCCN)c2nc(C(C)(C)C)ccc12 (stereo not drawn) [compound 118, 2,5-Diamino-N-(4-(2-tert-butyl-6-methoxy-5-(octyloxy)quinolin-8-lamino)pentyl)-pentanamide] | NC (NC, not cytotoxic up to 4760 ng/mL (4.76 μg/mL)) | 4.93 µg/mL | >20 µg/mL | >20 µg/mL | 8.05 µg/mL | >20 µg/mL | >20 µg/mL | NA (NA, no activity at the highest test concentration of 20 μg/mL) | NA (NA, no activity at the highest test concentration of 20 μg/mL) | NA (NA, no activity at the highest test concentration of 20 μg/mL) | 26.61 µg/mL | 37.9 µg/mL | NA (NA, not active) | 7.71 µg/mL (≈ 13.8 µM) | >20 µg/mL | >20 µg/mL | 19.95 µg/mL | >20 µg/mL | >20 µg/mL | NA (NA, not active) | IC50 (concentration that affords 50% growth inhibition), SA (SA (ATCC29213)): NA (NA, no activity at the highest test concentration of 20 μg/mL); MBC (minimum bactericidal concentration), SA (SA (ATCC29213)): NA (NA, no activity at the highest test concentration of 20 μg/mL); MIC, SA (SA (ATCC29213)): NA (NA, no activity at the highest test concentration of 20 μg/mL); C. krusei IC50 (C. krusei ATCC6258): 15.36 µg/mL; C. krusei MFC (C. krusei ATCC6258): >20 µg/mL; C. krusei MIC (C. krusei ATCC6258): >20 µg/mL; A. fumigatus IC50 (A. fumigatus ATCC 90906): NA (NA, no activity at the highest test concentration of 20 μg/mL); A. fumigatus MFC (A. fumigatus ATCC 90906): NA (NA, no activity at the highest test concentration of 20 μg/mL); A. fumigatus MIC (A. fumigatus ATCC 90906): NA (NA, no activity at the highest test concentration of 20 μg/mL) |
